Converted amounts (≈) assume the structure as drawn.
Key:
Assay type in all cases: functional
[1] = tested on: Candida; test: Tested In vitro for antifungal activity against Candida species. at pH 7.2
How it was run: (§1)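 Liquid serial-dilution MIC against 3 freshly isolated clinical Candida strains (two C. glabrata, one C. krusei) in Sabouraud broth at pH 7.2 or 5.8. Inoculum was 10³/mL after 18 h pre-culture at 37 °C, read at 24 h, 37 °C. Range was 0.25–256 μg/mL. Endpoint was no visible growth versus a DMSO/water blank.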

[2] = target: Lanosterol 14-alpha demethylase (Candida albicans (strain SC5314 / ATCC MYA-2876) (Yeast), UniProt P10613); test: Anticandida activity- (MIC90 compound) / (MIC90 bifonazole)
[3] = tested on: Candida albicans; test: In vitro antifungal activity against 40 strains of Candida albicans at pH 5.8; (percent of resistant species at 256 ug/mL)
How it was run: (§2)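 Broth serial-dilution test in Sabouraud broth at pH 7.2 or 5.8, against 40 fresh clinical C. albicans isolates from hospitalized patients. Inocula were 10³/mL, pre-grown 18 h at 37 °C in Sabouraud dextrose broth. Compound from a DMSO/water stock was twofold-diluted over 0.25–256 µg/mL. Visible growth was read at 24 h, 37 °C.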

[4] = tested on: Candida albicans; test: IIn vitro antifungal activity against 40 strains of Candida albicans at pH 7.2; minimum inhibitory concentration (range is from 2 to 64)
How it was run: (§3)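 Broth serial-dilution MIC against 40 clinical C. albicans isolates from hospitalized patients, grown in Sabouraud broth at pH 7.2 or 5.8. Cells were pre-grown 18 h at 37 °C, inoculated at 10³/mL, and read at 24 h, 37 °C. Doubling dilutions ran 0.25–256 μg/mL from a DMSO/water solution. MIC was the lowest concentration with no visible growth against a DMSO/water blank.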

[5] = tested on: Candida albicans; test: TIn vitro antifungal activity against 40 strains of Candida albicans at pH 5.8; (range is from 4 to 64); how it was run: as §3
[6] = tested on: Candida; test: Tested in vitro for antifungal activity against Candida species. at pH 5.8 (range is from 8 to 256); how it was run: as §1
[7] = tested on: Candida albicans; test: In vitro antifungal activity against 40 strains of Candida albicans at pH 7.2; how it was run: as §3
[8] = tested on: Candida; test: Tested In vitro for antifungal activity against Candida species. at pH 7.2; (percent of resistant species at 256 ug/mL)
How it was run: (§4)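 Broth serial-dilution test in Sabouraud broth at pH 7.2 or 5.8, against 3 fresh clinical non-albicans isolates (two C. glabrata, one C. krusei). Inocula were 10³/mL, pre-grown 18 h at 37 °C. Compound was twofold-diluted over 0.25–256 µg/mL and read at 24 h, 37 °C for visible growth.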

[9] = tested on: Candida albicans; test: In vitro antifungal activity against 40 strains of Candida albicans at pH 5.8; how it was run: as §3
[10] = tested on: Candida; test: Tested in vitro for antifungal activity against Candida species. at pH 5.8; how it was run: as §1
[11] = tested on: Candida albicans; test: In vitro antifungal activity against 40 strains of Candida albicans at pH 7.2; (percent of resistant species at 256 ug/mL); how it was run: as §2
[12] = tested on: Candida; test: Tested In vitro for antifungal activity against Candida species. at pH 7.2; (range is from 1 to 32); how it was run: as §1
[13] = tested on: Candida; test: Tested in vitro for antifungal activity against Candida species. at pH 5.8 (percent of resistant species at 256 ug/mL); how it was run: as §4
[14] = tested on: Candida; test: Tested In vitro for antifungal activity against Candida species. at pH 7.2; (range is from 8 to 256); how it was run: as §1
[15] = tested on: Candida albicans; test: IIn vitro antifungal activity against 40 strains of Candida albicans at pH 7.2; minimum inhibitory concentration (range is from 2 to 128); how it was run: as §3
[16] = tested on: Candida albicans; test: In vitro antifungal activity against 40 strains of Candida albicans at pH 5.8; (range is from 4 to 64); how it was run: as §3
[17] = tested on: Candida; test: Tested in vitro for antifungal activity at pH 7.2 (percent of resistant species at 256 ug/mL)
How it was run: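 Sabouraud broth serial-dilution test (0.25–256 µg/mL, 10³/mL inocula, 24 h at 37 °C), run at the stated pH on clinical isolates: 40 C. albicans and 3 Candida spp. (two C. glabrata, one C. krusei).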

[18] = tested on: Candida; test: Tested in vitro for antifungal activity against Candida species. at pH 5.8 (value ranges from 16 to 128); how it was run: as §1
[19] = tested on: Candida albicans; test: In vitro antifungal activity against 40 strains of Candida albicans at pH 7.2; value ranges from 128 to >256; how it was run: as §3
[20] = tested on: Candida; test: Tested In vitro for antifungal activity against Candida species. at pH 7.2 (percent of resistant species at 256 ug/mL); how it was run: as §4
[21] = tested on: Candida albicans; test: In vitro antifungal activity against 40 strains of Candida albicans at pH 5.8; value ranges from 256 to >256; how it was run: as §3
[22] = tested on: Candida albicans; test: In vitro antifungal activity against 40 strains of Candida albicans at pH 5.8 (percent of resistant species at 256 ug/mL); how it was run: as §2
[23] = tested on: Candida albicans; test: In vitro antifungal activity against Candida albicans (40 strains) at pH 7.2; (percent of resistant species at 256 ug/mL); how it was run: as §2
[24] = tested on: Candida; test: Tested In vitro for antifungal activity against Candida species. at pH 7.2; (range is from 2 to 32); how it was run: as §1
[25] = tested on: Candida albicans; test: In vitro antifungal activity against 40 strains of Candida albicans at pH 5.8; (range is from 0.25 to 64); how it was run: as §3
[26] = tested on: Candida albicans; test: In vitro antifungal activity against 40 strains of Candida albicans at pH 7.2; minimum inhibitory concentration (range is from 1 to 32); how it was run: as §3
[27] = tested on: Candida; test: Tested in vitro for antifungal activity against Candida species. at pH 5.8 (range is from 4 to 16); how it was run: as §1

Lanosterol 14-alpha demethylase, sequence (P10613 whole entry): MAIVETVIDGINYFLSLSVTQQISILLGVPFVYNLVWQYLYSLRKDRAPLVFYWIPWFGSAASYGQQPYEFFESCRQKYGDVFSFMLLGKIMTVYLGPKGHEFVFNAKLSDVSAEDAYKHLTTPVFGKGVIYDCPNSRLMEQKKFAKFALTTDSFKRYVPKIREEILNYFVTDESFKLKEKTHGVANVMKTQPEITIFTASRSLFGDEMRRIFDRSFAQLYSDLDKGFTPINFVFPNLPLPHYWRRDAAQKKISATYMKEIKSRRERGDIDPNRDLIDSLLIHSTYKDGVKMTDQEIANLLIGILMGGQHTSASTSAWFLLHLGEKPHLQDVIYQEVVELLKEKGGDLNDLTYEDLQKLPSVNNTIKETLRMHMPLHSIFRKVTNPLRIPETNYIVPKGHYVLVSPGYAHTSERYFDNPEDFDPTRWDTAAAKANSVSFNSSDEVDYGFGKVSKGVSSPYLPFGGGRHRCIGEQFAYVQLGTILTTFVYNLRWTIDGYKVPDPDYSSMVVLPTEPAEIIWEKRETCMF

SMILES | MIC [1] [mg/L] | MIC50 [1] [mg/L] | MIC90 [1] [mg/L] | Ratio [2] | Resistance [3] [%] | MIC [7] [mg/L] | MIC50 [7] [mg/L] | MIC90 [7] [mg/L] | Resistance [8] [%] | MIC [9] [mg/L] | MIC50 [9] [mg/L] | MIC90 [9] [mg/L] | MIC [10] [mg/L] | MIC50 [10] [mg/L] | MIC90 [10] [mg/L] | Resistance [11] [%] | Resistance [13] [%] | also measured
N#Cc1ccc(-c2c[nH]cc2[C@H](c2ccc(Cl)cc2Cl)n2ccnc2)cc1 | 32.4 (≈ 82.4 µM) | 16 (≈ 40.7 µM) | 64 (≈ 163 µM) | 6.3 | 0 | 13.2 (≈ 33.6 µM) | 8 (≈ 20.3 µM) | 32 (≈ 81.4 µM) | 0 | 41.3 (≈ 105 µM) | 8 (≈ 20.3 µM) | 32 (≈ 81.4 µM) | 58 (≈ 147 µM) | 64 (≈ 163 µM) | 256 (≈ 651 µM) | 0 | 0 | Range [4]: 64 µg/mL; Range [5]: 64 µg/mL; Range [6]: 256 µg/mL; Range [12]: 32 µg/mL
Clc1ccc([C@H](c2c[nH]cc2-c2ccc(-c3ccccc3)cc2)n2ccnc2)c(Cl)c1 | 90.6 (≈ 204 µM) | 8 (≈ 18 µM) | 256 (≈ 576 µM) | 5.6 | 0 | 14.9 (≈ 33.5 µM) | 8 (≈ 18 µM) | 8 (≈ 18 µM) |  | 10.1 (≈ 22.6 µM) | 8 (≈ 18 µM) | 8 (≈ 18 µM) | 53.3 (≈ 120 µM) | 16 (≈ 36 µM) | 128 (≈ 288 µM) | 0 |  | Range [14]: 256 µg/mL; Range [15]: 128 µg/mL; Range [16]: 64 µg/mL; % R [13]: 0%; Resistance [17]: 0%; Range [18]: 128 µg/mL
CC(C)(C)c1ccc(-c2c[nH]cc2[C@@H](c2ccc(Cl)cc2Cl)n2ccnc2)cc1 |  | > 256 | > 256 | 47 |  | 165 (≈ 388 µM) | > 256 | > 256 |  | 256 (≈ 603 µM) | > 256 | > 256 |  | > 256 | > 256 |  | 100 | Range [19]: >256 µg/mL; Range [1]: >256 µg/mL; Resistance [20]: 100%; Range [21]: >256 µg/mL; Resistance [22]: 97%; Range [10]: >256 µg/mL; Resistance [23]: 80%
Clc1ccc([C@H](c2c[nH]cc2-c2ccc(-n3cccc3)cc2)n2ccnc2)c(Cl)c1 | 14.1 (≈ 32.6 µM) | 4 (≈ 9.23 µM) | 32 (≈ 73.8 µM) | 0.72 | 0 | 4.4 (≈ 10.2 µM) | 2 (≈ 4.62 µM) | 4 (≈ 9.23 µM) | 0 | 3.95 (≈ 9.12 µM) | 2 (≈ 4.62 µM) | 4 (≈ 9.23 µM) | 9.3 (≈ 21.5 µM) | 8 (≈ 18.5 µM) | 16 (≈ 36.9 µM) | 0 | 0 | Range [24]: 32 µg/mL; Range [25]: 64 µg/mL; Range [26]: 32 µg/mL; Range [27]: 16 µg/mL
